According to ChEMBL document CHEMBL1250488, “Structural and functional basis of resistance to neuraminidase inhibitors of influenza B viruses” (J Med Chem, 2010):

Tests used:
[1] = Inhibition of Influenza B virus (B/Perth/211/2001) recombinant neuraminidase E197 mutant expressed in Sf21 insect cells after 60 mins by MUNANA based assay
Summary of the method: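 The enzyme source was virus grown in cell culture and solubilized in 1% CHAPS (final), then titrated to give similar fluorescence. Inhibitor (serial log10 dilutions in water, 0.01–10000 nM; one inhibitor 0.01–10000 μM) was added together with 100 μM MUNANA, with no preincubation. Fluorescence was read every minute for 60 min without stop solution. […] Duplicates.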

[2] = Inhibition of Influenza B virus (B/Perth/211/2001) recombinant neuraminidase E197 mutant expressed in Sf21 insect cells preincubated for 30 mins measured after 60 mins by MUNANA based assay
Summary of the method: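 Virus detergent extract (1% CHAPS final, titrated to similar fluorescence) was preincubated for 30 min with inhibitor (serial log10 dilutions in water, 0.01–10000 nM; one inhibitor 0.01–10000 μM). 100 μM MUNANA was then added and fluorescence read every minute for 60 min without stop solution. […] Duplicates.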

| Structure (SMILES) | IC50 [1] | Ki [1] | IC50 [2] | Ki [2] |
| --- | --- | --- | --- | --- |
| O=C(O)C1(F)O[C@H]([C@H](O)[C@H](O)CO)[C@H](O)[C@@H](O)C1F (some centres not stated) | 19400 nM | – | – | – |
| CCOC(=O)C1=C[C@@H](OC(CC)CC)[C@H](NC(C)=O)[C@@H](N)C1 [OSELTAMIVIR] | 660 nM | 84 nM | – | – |
| CCC(CC)[C@H](NC(C)=O)[C@@H]1[C@H](O)[C@@H](C(=O)O)C[C@H]1NC(=N)N [PERAMIVIR ANHYDROUS] | 75.2 nM | 8.3 nM | 41.5 nM | 8.2 nM |
